According to ChEMBL document CHEMBL4680221, “Discovery of pyrazole derivatives as cellular active inhibitors of histone lysine specific demethylase 5B (KDM5B/JARID1B)” (Eur J Med Chem, 2020):
The source made the active and inactive calls. The rule behind the calls is not given here.

Tests used:
[1] = biological target: T1, Lysine-specific demethylase 5B (Homo sapiens, UniProt Q9UGL1); assay: Inhibition of recombinant human N-terminal FLAG-tagged KDM5B expressed in Sf9 insect cells at 10 uM using biotin-H3K4me as substrate by ALPHA relative to control
T1 sequence (Q9UGL1 whole entry): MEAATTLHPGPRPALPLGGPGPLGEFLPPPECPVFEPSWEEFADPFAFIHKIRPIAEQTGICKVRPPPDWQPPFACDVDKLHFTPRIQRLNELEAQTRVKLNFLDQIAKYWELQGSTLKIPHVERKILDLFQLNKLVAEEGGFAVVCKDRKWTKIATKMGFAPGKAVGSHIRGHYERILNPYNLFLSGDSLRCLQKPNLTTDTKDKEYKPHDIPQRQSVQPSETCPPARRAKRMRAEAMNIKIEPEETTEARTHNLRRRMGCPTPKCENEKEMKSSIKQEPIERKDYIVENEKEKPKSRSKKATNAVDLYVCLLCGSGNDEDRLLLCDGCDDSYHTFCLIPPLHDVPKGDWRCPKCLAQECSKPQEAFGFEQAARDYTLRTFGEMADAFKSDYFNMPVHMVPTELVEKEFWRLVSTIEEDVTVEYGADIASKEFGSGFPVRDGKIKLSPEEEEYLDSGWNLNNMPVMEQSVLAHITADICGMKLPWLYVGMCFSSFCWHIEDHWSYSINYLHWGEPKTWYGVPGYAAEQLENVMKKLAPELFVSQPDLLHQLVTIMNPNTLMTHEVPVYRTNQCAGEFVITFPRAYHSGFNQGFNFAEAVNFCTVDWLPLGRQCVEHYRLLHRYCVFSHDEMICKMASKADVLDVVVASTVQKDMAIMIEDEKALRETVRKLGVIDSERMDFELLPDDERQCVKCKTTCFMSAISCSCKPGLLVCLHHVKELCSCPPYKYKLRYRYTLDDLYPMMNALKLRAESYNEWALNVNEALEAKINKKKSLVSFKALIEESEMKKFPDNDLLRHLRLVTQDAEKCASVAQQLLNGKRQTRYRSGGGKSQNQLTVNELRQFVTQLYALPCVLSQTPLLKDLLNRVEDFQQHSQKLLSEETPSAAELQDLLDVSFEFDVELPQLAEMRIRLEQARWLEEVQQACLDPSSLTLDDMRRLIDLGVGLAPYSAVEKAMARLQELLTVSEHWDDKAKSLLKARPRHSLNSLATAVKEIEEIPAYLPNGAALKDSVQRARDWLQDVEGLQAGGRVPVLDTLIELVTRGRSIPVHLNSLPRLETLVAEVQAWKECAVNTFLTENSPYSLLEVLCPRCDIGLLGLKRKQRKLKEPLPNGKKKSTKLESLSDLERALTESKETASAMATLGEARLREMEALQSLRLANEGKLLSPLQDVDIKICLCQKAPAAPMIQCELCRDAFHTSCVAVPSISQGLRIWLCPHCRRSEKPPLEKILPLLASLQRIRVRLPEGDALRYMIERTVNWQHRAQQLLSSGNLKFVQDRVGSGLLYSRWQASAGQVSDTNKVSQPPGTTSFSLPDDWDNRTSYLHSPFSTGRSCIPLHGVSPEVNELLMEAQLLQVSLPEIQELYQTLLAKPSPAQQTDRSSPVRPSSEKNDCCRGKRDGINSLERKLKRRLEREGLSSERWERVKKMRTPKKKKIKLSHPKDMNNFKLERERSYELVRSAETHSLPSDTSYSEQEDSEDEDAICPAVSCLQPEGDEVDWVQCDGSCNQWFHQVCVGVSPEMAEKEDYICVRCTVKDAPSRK
Outline: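 ALPHA demethylase assay. Recombinant KDM5B (4 nM) was preincubated with compound, then biotin-H3K4me3 peptide (64 nM) was added. Buffer: 10 μM α-KG, 100 μM ascorbate, 50 μM (NH4)2Fe(SO4)2, 50 mM HEPES pH 7.5, 0.01% Tween 20, 0.1% BSA. Read-out used streptavidin donor and H3K4me1-2 antibody acceptor beads. Data were normalized to blank control and IC50 fitted.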

[2] = biological target: Lysine-specific demethylase 5A (Homo sapiens, UniProt P29375); assay: Inhibition of KDM5A (unknown origin) at 0.01 uM relative to control
Lysine-specific demethylase 5A, sequence (P29375 whole entry): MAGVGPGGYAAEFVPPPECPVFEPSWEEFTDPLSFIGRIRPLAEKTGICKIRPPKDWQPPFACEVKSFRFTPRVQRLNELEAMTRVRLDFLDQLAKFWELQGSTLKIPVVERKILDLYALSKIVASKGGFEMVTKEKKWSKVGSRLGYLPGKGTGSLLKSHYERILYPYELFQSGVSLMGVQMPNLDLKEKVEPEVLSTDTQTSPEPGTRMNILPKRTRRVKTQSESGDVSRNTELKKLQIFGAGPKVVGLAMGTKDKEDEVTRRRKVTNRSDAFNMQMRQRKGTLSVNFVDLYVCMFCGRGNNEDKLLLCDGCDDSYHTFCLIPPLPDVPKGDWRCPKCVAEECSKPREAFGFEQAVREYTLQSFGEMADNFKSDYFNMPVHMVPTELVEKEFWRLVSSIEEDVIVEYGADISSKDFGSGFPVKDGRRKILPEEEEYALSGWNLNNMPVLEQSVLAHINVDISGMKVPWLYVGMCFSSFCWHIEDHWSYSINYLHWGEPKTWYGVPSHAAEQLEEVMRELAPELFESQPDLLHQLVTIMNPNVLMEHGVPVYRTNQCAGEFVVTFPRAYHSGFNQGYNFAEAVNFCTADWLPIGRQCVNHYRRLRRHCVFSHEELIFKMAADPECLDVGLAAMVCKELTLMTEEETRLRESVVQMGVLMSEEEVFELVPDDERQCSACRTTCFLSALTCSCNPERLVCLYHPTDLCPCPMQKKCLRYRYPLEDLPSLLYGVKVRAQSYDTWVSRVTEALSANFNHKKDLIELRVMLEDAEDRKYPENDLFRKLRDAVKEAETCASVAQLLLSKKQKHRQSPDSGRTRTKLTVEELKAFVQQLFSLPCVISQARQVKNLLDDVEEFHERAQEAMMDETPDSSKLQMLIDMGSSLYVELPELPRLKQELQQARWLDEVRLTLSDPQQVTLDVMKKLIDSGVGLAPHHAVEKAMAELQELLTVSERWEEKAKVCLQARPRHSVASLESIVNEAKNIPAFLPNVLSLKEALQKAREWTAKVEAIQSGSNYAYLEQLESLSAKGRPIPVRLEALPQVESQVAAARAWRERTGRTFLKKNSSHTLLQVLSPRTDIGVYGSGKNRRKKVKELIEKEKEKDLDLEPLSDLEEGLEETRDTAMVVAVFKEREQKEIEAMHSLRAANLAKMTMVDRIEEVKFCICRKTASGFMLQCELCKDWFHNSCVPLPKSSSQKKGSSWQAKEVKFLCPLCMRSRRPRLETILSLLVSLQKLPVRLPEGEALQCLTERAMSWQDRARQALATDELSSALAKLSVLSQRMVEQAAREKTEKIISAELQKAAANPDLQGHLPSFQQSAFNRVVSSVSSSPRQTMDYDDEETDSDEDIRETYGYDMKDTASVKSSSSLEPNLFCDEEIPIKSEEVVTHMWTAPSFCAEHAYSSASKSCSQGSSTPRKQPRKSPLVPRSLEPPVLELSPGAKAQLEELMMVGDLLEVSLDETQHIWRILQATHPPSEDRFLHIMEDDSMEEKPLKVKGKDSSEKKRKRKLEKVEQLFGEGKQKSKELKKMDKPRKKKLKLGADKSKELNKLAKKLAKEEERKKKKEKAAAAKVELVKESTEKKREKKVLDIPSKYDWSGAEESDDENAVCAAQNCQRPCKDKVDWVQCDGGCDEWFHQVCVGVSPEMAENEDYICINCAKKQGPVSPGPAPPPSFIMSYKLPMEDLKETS

[3] = biological target: Lysine-specific demethylase 5C (Homo sapiens, UniProt P41229); assay: Inhibition of KDM5C (unknown origin) at 0.25 uM relative to control
[4] = biological target: Lysine-specific demethylase 6B (Homo sapiens, UniProt O15054); assay: Inhibition of KDM6B (unknown origin) at 0.01 uM relative to control
Lysine-specific demethylase 6B, sequence (O15054 whole entry): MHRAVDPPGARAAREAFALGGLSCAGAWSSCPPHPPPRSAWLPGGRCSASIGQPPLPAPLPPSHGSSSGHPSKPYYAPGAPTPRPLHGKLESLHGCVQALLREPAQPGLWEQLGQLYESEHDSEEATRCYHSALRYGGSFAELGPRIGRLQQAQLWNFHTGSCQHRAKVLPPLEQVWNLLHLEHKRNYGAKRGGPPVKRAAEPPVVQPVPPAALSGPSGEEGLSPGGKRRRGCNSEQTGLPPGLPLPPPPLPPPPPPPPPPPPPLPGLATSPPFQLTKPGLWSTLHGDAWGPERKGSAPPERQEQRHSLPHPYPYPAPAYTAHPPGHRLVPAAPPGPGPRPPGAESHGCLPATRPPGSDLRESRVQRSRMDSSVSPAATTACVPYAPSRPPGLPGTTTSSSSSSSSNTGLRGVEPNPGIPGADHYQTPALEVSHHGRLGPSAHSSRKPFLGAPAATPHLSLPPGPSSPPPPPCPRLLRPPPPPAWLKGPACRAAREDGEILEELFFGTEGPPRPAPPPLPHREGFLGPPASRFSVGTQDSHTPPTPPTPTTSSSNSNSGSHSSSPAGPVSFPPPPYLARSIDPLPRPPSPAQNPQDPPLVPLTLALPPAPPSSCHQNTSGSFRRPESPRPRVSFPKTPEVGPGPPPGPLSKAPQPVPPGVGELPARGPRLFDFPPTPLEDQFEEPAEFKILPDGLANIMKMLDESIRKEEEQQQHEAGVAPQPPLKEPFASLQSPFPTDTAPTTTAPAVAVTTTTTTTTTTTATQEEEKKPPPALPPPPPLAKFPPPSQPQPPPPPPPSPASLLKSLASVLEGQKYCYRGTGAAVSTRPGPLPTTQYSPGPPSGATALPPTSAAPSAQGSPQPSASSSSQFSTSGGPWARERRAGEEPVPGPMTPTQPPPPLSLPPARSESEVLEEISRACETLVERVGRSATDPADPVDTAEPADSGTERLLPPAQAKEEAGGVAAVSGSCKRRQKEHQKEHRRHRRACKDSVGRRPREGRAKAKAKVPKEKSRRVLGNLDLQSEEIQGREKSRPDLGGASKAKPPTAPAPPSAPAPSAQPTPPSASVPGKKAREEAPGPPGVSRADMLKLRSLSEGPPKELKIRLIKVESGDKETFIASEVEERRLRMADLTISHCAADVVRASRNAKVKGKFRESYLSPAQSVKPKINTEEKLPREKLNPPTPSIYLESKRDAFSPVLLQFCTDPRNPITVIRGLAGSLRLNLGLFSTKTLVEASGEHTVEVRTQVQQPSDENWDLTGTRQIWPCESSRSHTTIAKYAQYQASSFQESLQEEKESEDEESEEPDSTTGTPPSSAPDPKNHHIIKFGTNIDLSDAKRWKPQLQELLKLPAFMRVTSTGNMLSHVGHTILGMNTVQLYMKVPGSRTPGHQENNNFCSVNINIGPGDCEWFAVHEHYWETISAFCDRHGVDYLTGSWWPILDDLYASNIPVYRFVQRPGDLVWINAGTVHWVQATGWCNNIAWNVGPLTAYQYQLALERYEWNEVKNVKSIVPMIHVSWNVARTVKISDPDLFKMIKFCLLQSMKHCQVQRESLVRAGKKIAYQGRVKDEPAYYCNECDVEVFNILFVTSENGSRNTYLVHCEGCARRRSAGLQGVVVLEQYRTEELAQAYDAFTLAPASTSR

[5] = biological target: T2, Lysine-specific demethylase 4C (Homo sapiens, UniProt Q9H3R0); assay: Inhibition of KDM4C (unknown origin)
T2 sequence (Q9H3R0 whole entry): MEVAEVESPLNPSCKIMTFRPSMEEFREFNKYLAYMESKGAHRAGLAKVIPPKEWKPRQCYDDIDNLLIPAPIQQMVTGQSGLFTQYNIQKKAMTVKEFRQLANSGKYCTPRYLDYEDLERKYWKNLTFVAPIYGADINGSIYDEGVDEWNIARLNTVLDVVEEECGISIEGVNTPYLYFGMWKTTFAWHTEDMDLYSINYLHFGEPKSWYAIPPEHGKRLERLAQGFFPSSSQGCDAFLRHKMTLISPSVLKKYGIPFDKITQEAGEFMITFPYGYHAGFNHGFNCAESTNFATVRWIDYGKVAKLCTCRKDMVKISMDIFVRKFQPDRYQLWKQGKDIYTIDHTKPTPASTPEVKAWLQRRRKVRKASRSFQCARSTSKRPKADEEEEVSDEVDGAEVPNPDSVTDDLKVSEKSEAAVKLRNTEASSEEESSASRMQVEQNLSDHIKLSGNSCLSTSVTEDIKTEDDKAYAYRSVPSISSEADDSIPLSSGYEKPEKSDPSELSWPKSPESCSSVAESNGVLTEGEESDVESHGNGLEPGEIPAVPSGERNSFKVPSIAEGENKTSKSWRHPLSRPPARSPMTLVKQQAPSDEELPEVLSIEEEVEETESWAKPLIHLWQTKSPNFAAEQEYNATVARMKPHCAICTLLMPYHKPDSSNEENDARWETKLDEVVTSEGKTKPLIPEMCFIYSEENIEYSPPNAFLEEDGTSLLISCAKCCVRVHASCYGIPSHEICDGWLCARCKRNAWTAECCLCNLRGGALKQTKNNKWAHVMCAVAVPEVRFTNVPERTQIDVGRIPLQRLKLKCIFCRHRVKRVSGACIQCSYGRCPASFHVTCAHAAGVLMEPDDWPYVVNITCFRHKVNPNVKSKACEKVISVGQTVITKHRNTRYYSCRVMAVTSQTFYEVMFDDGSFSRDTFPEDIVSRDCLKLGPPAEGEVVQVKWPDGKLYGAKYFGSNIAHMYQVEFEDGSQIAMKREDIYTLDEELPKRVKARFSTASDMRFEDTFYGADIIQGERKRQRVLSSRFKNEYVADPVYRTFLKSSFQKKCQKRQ

[6] = biological target: T1, Lysine-specific demethylase 5B; assay: Inhibition of KDM5B in human MKN-45 cells assessed as protein stabilization measured after 1 hr by cellular thermal shift assay; assay type: cell-based
Outline: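 MKN45 cells (5×10^5) were treated with compound or DMSO for 1 h, washed in PBS and resuspended in PBS with protease inhibitors. Cells were heated at 46 °C for 3 min, then freeze-thawed three times in liquid nitrogen. KDM5B in the supernatant was measured by western blot with GAPDH control. Repeated three times.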

[7] = biological target: T1, Lysine-specific demethylase 5B; assay: Inhibition of KDM5B in human MKN-45 cells assessed as increase in H3K4me3 accumulation at 0.5 to 20 uM measured after 5 days by Western blot analysis; assay type: cell-based; settings: dose 0.5-20 µM, time 5.0 day
Outline: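 MKN45 cells were treated for 5 days and lysed in RIPA buffer. About 30 µg protein was run on 10% SDS-PAGE and transferred to 0.2 µm nitrocellulose, then blocked with 5% milk in PBS for 2 h. Blots were probed for histone methylation marks with histone 3 as loading control and detected by ECL.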

[8] = biological target: T1, Lysine-specific demethylase 5B; assay: Inhibition of KDM5B in human MKN-45 cells assessed as increase in H3K4me3 accumulation measured after 5 days by Hoechst 33342 staining based immunofluorescence assay; assay type: cell-based; settings: time 5.0 day
Outline: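 MKN45 cells were seeded and left 24 h, then treated for 5 days. Cells were fixed in 4% paraformaldehyde, permeabilised with 0.1% Triton X-100 for 20 min and blocked with 5% BSA for 1 h. H3K4me2 or H3K4me3 primary antibody was applied at 4°C overnight, followed by Alexa Fluor 488 secondary and Hoechst 33342 (5 µg/mL) nuclear stain. Signal was quantified by high content imaging; three independent experiments.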

[9] = system: MKN-45; assay: Inhibition of colony formation in human MKN-45 cells measured after 10 days by crystal violet staining based microscopic analysis; assay type: functional, cell-based; settings: time 10.0 day
Outline: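 1000 MKN45 cells were seeded in 6-well plates and treated. The medium was then replaced and cells were cultured another 10 days. Colonies were fixed with cold methanol, stained with crystal violet and photographed under a microscope.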

SMILES: COc1ccc(-n2cc(C(=O)NCC(C)(C)N3CCOCC3)c(-c3ccccc3)n2)cc1
- inhibition [1]: 95.8%
- inhibition [2]: 20.1%
- inhibition [3]: 62.1%
- inhibition [4]: 3.57%
- IC50 [5]: 1110 nM
- inhibition [6]: Dose-dependent effect
- inhibition [7]: Active
- inhibition [8]: Dose-dependent effect
- inhibition [9]: Active
